Where “and” joins values, the source holds several entries; their conditions need not be identical. Equal values may be shown once.
What was measured:
Plasmodium berghei [1] = test: Antimalarial effect against trophozoite-induced Plasmodium berghei in mice (Mus musculus) after subcutaneous dose of 10 mg/kg; type: functional
L1210 = test: Molar concentration required to reduce the number of L1210 cells by 50% after incubation for 2 days; type: functional, Mus musculus; conditions: read-out: ID50 (the source's name)
In short: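 L1210 leukemia cells in tissue culture exposed to drug for 2 days. ID50 is the molar concentration that reduces L1210 cell number by 50%. Mithramycin is the reference drug.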

Mus musculus [2] = test: Antimalarial effect against trophozoite-induced Plasmodium berghei in mice (Mus musculus) after subcutaneous administration dose of 40 mg/kg; 2 survived after 60 days of postinfection; type: functional
Plasmodium berghei [3] = test: Antimalarial effect against trophozoite-induced Plasmodium berghei in mice (Mus musculus) at 20 mg/kg subcutaneous dose; type: functional
Plasmodium berghei [4] = test: Antimalarial effect against trophozoite-induced Plasmodium berghei in mice (Mus musculus) after subcutaneous dose of 160 mg/kg; type: functional
Plasmodium berghei [5] = test: Antimalarial effect against trophozoite-induced Plasmodium berghei in mice (Mus musculus) at 40 mg/kg subcutaneous dose; type: functional
Mus musculus [6] = test: Antimalarial effect against trophozoite-induced Plasmodium berghei in mice (Mus musculus) after subcutaneous administration dose of 160 mg/kg; 3 survived after 60 days of postinfection; type: functional
Mus musculus [7] = organism: Mus musculus; test: Daily dose required for 90% parasitaemia in trophozoite induced Plasmodium berghei in 21 mice; type: functional
In short: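 Oral suppressive test in mice against a normal drug-sensitive P. berghei strain. Drug given continuously in the diet for six consecutive days, with doses as free base equivalent. SD90 is the daily dose (mg/kg) giving 90% suppression of parasitemia versus control mice, estimated graphically on semilog paper.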

Plasmodium berghei [8] = test: Antimalarial effect against trophozoite-induced Plasmodium berghei in mice (Mus musculus) at 80 mg/kg subcutaneous dose; type: functional
Mus musculus [9] = test: Antimalarial effect against trophozoite-induced Plasmodium berghei in mice (Mus musculus) after subcutaneous administration dose of 320 mg/kg; 3 survived after 60 days of postinfection; type: functional
Plasmodium berghei [10] = test: Antimalarial effect against trophozoite-induced Plasmodium berghei in mice (Mus musculus) at 320 mg/kg subcutaneous dose; type: functional
Plasmodium berghei [11] = test: Antimalarial effect against trophozoite-induced Plasmodium berghei in mice (Mus musculus) at 5 mg/kg subcutaneous dose; type: functional
Mus musculus [12] = test: Antimalarial effect against trophozoite-induced Plasmodium berghei in mice (Mus musculus) after subcutaneous administration dose of 320 mg/kg; 1 survived after 60 days of post infection
Mus musculus [13] = test: Antimalarial effect against trophozoite-induced Plasmodium berghei in mice (Mus musculus) after subcutaneous administration dose of 40 mg/kg; 1 survived after 60 days of postinfection; type: functional
Mus musculus [14] = test: Antimalarial effect against trophozoite-induced Plasmodium berghei in mice (Mus musculus) after subcutaneous administration dose of 2.5 mg/kg; type: functional
Mus musculus [15] = test: (§1) Antimalarial effect against trophozoite-induced Plasmodium berghei in mice (Mus musculus) after subcutaneous administration dose of 20 mg/kg; type: functional
Mus musculus [16] = test: as §1; type: functional; remark: listed apart in the source
Mus musculus [17] = test: Antimalarial effect against trophozoite-induced Plasmodium berghei in mice (Mus musculus) after subcutaneous administration dose of 10 mg/kg; type: functional; conditions: 10 mg/kg
Mus musculus [18] = test: Antimalarial effect against trophozoite-induced Plasmodium berghei in mice (Mus musculus) after subcutaneous administration dose of 1.25 mg/kg; type: functional
Mus musculus [19] = test: Antimalarial effect against trophozoite-induced Plasmodium berghei in mice (Mus musculus) after subcutaneous administration dose of 20 mg/kg; 2 survived after 60 days of postinfection; type: functional; conditions: 20 mg/kg
Mus musculus [20] = test: Antimalarial effect against trophozoite-induced Plasmodium berghei in mice (Mus musculus) after subcutaneous administration dose of 80 mg/kg; 1 survived after 60 days of postinfection; type: functional; conditions: 80 mg/kg

| Compound | Delta MST (Plasmodium berghei [1]) [days] | IC50 (L1210; Mus musculus, L1210, 48 h) [µM] | IC50 (L1210) [µM] | Delta MST (Plasmodium berghei [5]; 40 mg/kg) | SD90 (Mus musculus [7]) [mg/kg/day] | Delta MST (Plasmodium berghei [8]; 80 mg/kg) | Delta MST (Plasmodium berghei [11]) [days] | also measured |
| --- | --- | --- | --- | --- | --- | --- | --- | --- |
| CC(=O)O.Nc1nc(N)c2cc(CNc3ccc4cc(Cl)ccc4c3)ccc2n1.O.O | 3.3 | 0.14 | 0.26 | – | – | – | – | Delta MST (Mus musculus [2]): 20.6 days and 20.7 days; Delta MST (Plasmodium berghei [3]; 20 mg/kg): 8.3 days and 8.5 days |
| Nc1nc(N)c2cc(NCc3ccc(Cl)c(Cl)c3)ccc2n1 | – | – | – | 7.1 days and 2.7 days | 8.5 | 13.1 days and 7.3 days | – | Delta MST (Plasmodium berghei [4]): 9.9 days; Delta MST (Mus musculus [6]): 9.9 days |
| CC(=O)O.Nc1nc(N)c2cc(CNc3ccccc3Cl)ccc2n1.O | 0.7 | 0.093 | 0.068 | 3.1 days and 1.3 days | 8 | – | 0.7 | Delta MST (Mus musculus [9]): 8.4 days; Delta MST (Plasmodium berghei [10]; 320 mg/kg): 9.9 days and 8.4 days; Delta MST (Mus musculus [12]): 7.9 days; Delta MST (Plasmodium berghei [8]): 7.7 days |
| CC(=O)O.Nc1nc(N)c2cc(CNc3ccc(Cl)cc3)ccc2n1.O.O | – | 0.027 | 0.035 | – | 1.9 | 6.9 days and 5.1 days | – | Delta MST (Plasmodium berghei [4]): 9.9 days; Delta MST (Plasmodium berghei [5]): 6.9 days; Delta MST (Plasmodium berghei [3]): 5.1 days |
| CCc1nc(N)nc(N)c1-c1ccc(Cl)cc1 [PYRIMETHAMINE] | 5.3 | – | – | – | – | – | 3.1 | Delta MST (Mus musculus [13]): 7.7 days and 6.1 days; Delta MST (Mus musculus [14]): 4.7 days |
| CC(=O)O.Nc1nc(N)c2c(Cl)c(CNc3ccc(Cl)cc3)ccc2n1.O | – | – | – | – | – | – | – | Delta MST (Mus musculus [15]): 16.9 days and 17.4 days; Delta MST (Mus musculus [14]): 2.7 days; Delta MST (Mus musculus [16]): 16.9 days; Delta MST (Mus musculus [17]): 6.9 days and 6.1 days |
| CC(=O)O.Nc1nc(N)c2cc(CNc3ccc(Cl)c4ccccc34)ccc2n1.O | – | 0.022 | 0.013 | – | – | – | 9.9 | Delta MST (Plasmodium berghei [1]; 10 mg/kg): 10.3 days and 10.5 days and 10.7 days; Delta MST (Mus musculus [18]): 1.7 days; Delta MST (Mus musculus [19]): 11.9 days and 12.6 days and 12.9 days; Delta MST (Mus musculus [14]): 5.5 days |
| CC(=O)O.COc1cc(NCc2ccc3nc(N)nc(N)c3c2)cc(OC)c1OC.O | 0.3 | 0.057 | 0.087 | 0.7 days and 0.3 days | 62 | – | – | Delta MST (Plasmodium berghei [4]; 160 mg/kg): 4.9 days and 4.5 days; Delta MST (Plasmodium berghei [10]): 7.9 days; Delta MST (Plasmodium berghei [3]): 0.7 days |
| CC(=O)O.Nc1nc(N)c2c(Cl)c(CNc3ccc(Cl)c(Cl)c3)ccc2n1.O | – | – | – | – | – | – | 4.3 | Delta MST (Mus musculus [18]): 2.9 days |
| CC(=O)O.Cc1c(CNc2cccc(Br)c2)ccc2nc(N)nc(N)c12.O | – | 0.0044 | 0.0037 | 9.3 days and 11.2 days | 0.2 | 21.8 days and 9.2 days | 7.7 | Delta MST (Mus musculus [18]): 0.5 days; Delta MST (Plasmodium berghei [3]; 20 mg/kg): 12.6 days and 11.2 days and 7.7 days |
| CC(=O)N(Cc1ccc2nc(N)nc(N)c2c1)c1ccc(Cl)c(Cl)c1 | 0.9 | 0.3 | 0.19 | – | >15.1 | 8.3 days and 3.7 days and 4.1 days | – | Delta MST (Plasmodium berghei [5]): 3.7 days; Delta MST (Plasmodium berghei [3]): 1.3 days |
| Nc1nc(N)c2cc(CN(N=O)c3ccc(Cl)c(C(F)(F)F)c3)ccc2n1 | 1.3 | – | – | 10.9 days and 11.1 days | – | – | – | Delta MST (Mus musculus [20]): 14.9 days and 15.2 days; Delta MST (Plasmodium berghei [3]; 20 mg/kg): 5.1 days and 5.3 days |
